Experiments:
[1] = The ratio of aerobic CT10 to hypoxic CT10.; type: functional
Summary of the method: (§1)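 Clonogenic assay on stirred plateau-phase AA8 suspensions (10⁶/mL), gassed with 5% CO₂ in air or in N₂ after 60 min preequilibration. Survival sampled every 0.5–1 h up to 8 h at several drug concentrations. CT10 taken at each concentration. Interpolated aerobic CT10 divided by hypoxic CT10 at the same time; ranges cover 1–8 h exposure.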

[2] = (§2) In vitro therapeutic index (aerobic IC50 / hypoxic C1.6); type: cell-based, Cricetulus griseus; settings: chinese hamster, CHO-AA8 cells; read-out: TI
Summary of the method: (§3)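 Hypoxic C1.6: stirred AA8 gassed with 5% CO₂/N₂ 60 min, drug 30 min, ⁶⁰Co irradiation at 37 °C (~2 Gy/min). D10 from linear-quadratic fit; concentration giving SER 1.6 interpolated. Index = IC50/C1.6.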

CHO-AA8 [3] = assay: Average intracellular compound concentration when the hypoxic SER=1.6.; type: functional, Cricetulus griseus
Summary of the method: (§4)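 Hypoxic stirred AA8 suspensions (10⁷ cells) incubated 30 min at the C1.6 concentration. Cells and supernatant separated by centrifugation and extracted into MeCN. Drug measured by C18 HPLC with formate pH 4.5/MeCN gradient, absorbance 320 nm. Values corrected for recovery using spiked medium or lysed pellets. Mean intracellular concentration calculated assuming 11.6 µL cell water and 1.1 µL pellet extracellular water per 10⁷ cells.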

FME = assay: Aerobic cytotoxicity against human melanoma FME cells in a growth inhibition microassay; type: functional
Summary of the method: (§5)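 Cells kept as log-phase monolayers in antibiotic-free Alpha MEM with 10% heat-inactivated FCS. Per well: 200 AA8, 300 UV4, 50 EMT6 or 1000 FME cells. Drug added 24 h after seeding and removed after 18 h. Cell mass (protein, methylene blue absorbance) read 72–78 h after washout. IC50 = concentration giving 50% of the mean of eight controls on the same plate.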

CHO-AA8 [4] = assay: (§6) Compound concentration required to reduce cell survival to 10% of control values under hypoxic condition; type: cell-based, Cricetulus griseus; settings: chinese hamster
Summary of the method: (§7)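 Chinese hamster AA8 cells at plateau phase, 10⁶/mL, in magnetically stirred 10-mL suspensions. Gassed continuously with 5% CO₂ in N₂ (hypoxic) or in air (aerobic); cells and drug preequilibrated under the gas for 60 min. Clonogenic plating efficiency read every 0.5–1 h for up to 8 h at several drug concentrations. Concentration × time for 10% survival (CT10) estimated at each concentration.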

[5] = Partition coefficient (logP); type: physicochemical; settings: octanol/water
Summary of the method: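 log P octanol computed with CLOGP rather than measured.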

CHO-AA8 [6] = assay: Concentration required to reduce AA8 cell numbers to 50% of controls in a growth inhibition microassay; type: functional, cell-based; settings: Cricetulus griseus; summary of the method: as §5
UV4 = assay: Aerobic cytotoxicity against UV4 cells in a growth inhibition microassay; type: functional, Cricetulus griseus; summary of the method: as §5
EMT6 = assay: Aerobic cytotoxicity against murine mammary carcinoma EMT6 cells in a growth inhibition microassay; type: functional, Mus musculus; summary of the method: as §5
CHO-AA8 [7] = assay: Compound concentration at which sensitizer enhancement ratio =1.6 under hypoxia.; type: functional, Cricetulus griseus
Summary of the method: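 Stirred AA8 suspensions gassed 60 min with 5% CO2 in N2. Drug added 30 min before ⁶⁰Co irradiation at 37 °C (ca. 2 Gy/min, typically 6 Gy steps). Clonogenic survival taken against unirradiated cells from the same culture. Linear-quadratic fit gives D10; SER = D10 without/with drug, determined over a range of concentrations to estimate C1.6. Only concentrations with minimal drug toxicity during irradiation were used.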

[8] = Ratio of mean intracellular to extracellular compound concentration determined under hypoxic condition.; type: functional, cell-based
Summary of the method: (§8)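 AA8 suspension (10⁷ cells) made hypoxic with 5% CO₂ in N₂, exposed 30 min at 37 °C to drug at the C1.6. Supernatant and lysed pellet extracted in MeCN. Assayed by C18 HPLC (formate pH 4.5/MeCN gradient, 320 nm), corrected for spiked recoveries. Intracellular level from 11.6 µL cell water/10⁷ cells, with [¹⁴C]sucrose and ³H₂O spaces. Result expressed as Ci/Ce.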

CHO-AA8 [9] = assay: as §2; type: functional, Cricetulus griseus
Summary of the method: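 C1.6 is the concentration giving SER 1.6 in hypoxic stirred AA8 suspensions exposed to drug for 30 min before ⁶⁰Co irradiation at 37 °C.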

CHO-AA8 [10] = assay: Compound concentration required to reduce cell survival to 10% of control values under hypoxic condition.; type: cell-based, Cricetulus griseus; settings: chinese hamster; summary of the method: as §7
CHO-AA8 [11] = assay: Average intracellular compound concentration where the hypoxia sensitizer enhancement ratio (SER)=1.6; type: functional, Cricetulus griseus; summary of the method: as §4
[12] = as §2; type: functional; summary of the method: as §3
[13] = Ratio of mean intracellular to extracellular compound concentration determined under hypoxic conditions 30 mins after exposure to compound at C1.6 concentration; type: functional, cell-based; summary of the method: as §8
CHO-AA8 [14] = assay: Average intracellular compound concentration where the sensitizer enhancement ratio (SER)=1.6 under hypoxia; type: functional, Cricetulus griseus; summary of the method: as §4
[15] = The ratio of aerobic CT10 to hypoxic CT10; type: functional; summary of the method: as §1
CHO-AA8 [16] = assay: Average intracellular compound concentration when the hypoxic SER=1.6; type: functional, Cricetulus griseus; summary of the method: as §4
CHO-AA8 [17] = assay: as §6; type: functional, Cricetulus griseus
Summary of the method: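 Plateau-phase AA8 cells (10⁶/mL) in magnetically stirred 10-mL cultures, gassed continuously with N2 plus 5% CO2. Cells and drug pre-equilibrated 60 min. Clonogenic plating every 0.5–1 h for up to 8 h at several concentrations. CT10 (concentration × time for 10% survival) estimated at each concentration.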

Compound	Ratio [1]	selectivity ratio [2]	C1.6 (CHO-AA8 [3]) [mM]	Hypersensitivity factor (FME)	CT10 (CHO-AA8 [4]) [mM-hr]	logP [5]	IC50 (CHO-AA8 [6]) [mM]	Hypersensitivity factor (UV4)	Hypersensitivity factor (EMT6)	C1.6 (CHO-AA8 [7]) [mM]	Uptake ratio [8]	TI (CHO-AA8 [9])	CT10 (CHO-AA8 [10]) [mM-hr]	C1.6 (CHO-AA8 [11]) [mM]	TI [12]	Uptake ratio [13]	C1.6 (CHO-AA8 [14]) [mM]	Ratio [15]	C1.6 (CHO-AA8 [16]) [mM]	CT10 (CHO-AA8 [17]) [mM-hr]
Cc1ncc([N+](=O)[O-])n1CCNC(=O)CCCCn1ccnc1[N+](=O)[O-]	> 7	4	0.48	3.5	6	-0.79	3.8	1.2	1.7	0.93	0.52	–	–	–	–	–	–	–	–	–
O=C(CCn1ccnc1[N+](=O)[O-])NCCCn1ccnc1[N+](=O)[O-]	6.5	–	–	3.9	2.5	-1.55	6.1	1.2	3.5	–	–	–	–	–	–	–	–	–	–	–
O=[N+]([O-])c1nccn1CC(O)CNCCBr (centres undefined)	20	–	–	1	0.18	–	0.15	5.9	1.6	0.13	–	1.1	–	–	–	–	–	–	–	–
O=C(CCCn1ccnc1[N+](=O)[O-])NCCn1cnc([N+](=O)[O-])c1	–	< 1.6	>0.36	–	> 15	-1.55	–	–	–	>1.1	–	–	–	–	–	–	–	–	–	–
O=C(CCCn1ccnc1[N+](=O)[O-])NCCn1ccnc1	8	–	–	3	–	1.32	24	1.3	4.2	–	–	–	26	1.32	6	0.33	4	–	–	–
Cc1ncc([N+](=O)[O-])n1CCNC(=O)Cn1c([N+](=O)[O-])cnc1C	2	2.8	4.1	2.3	–	-0.76	7.7	1	4.4	2.7	1.5	–	50	–	–	–	–	–	–	–
Cc1ncc([N+](=O)[O-])n1CCO [METRONIDAZOLE]	–	1.7	–	1	100	–	23	1	1	–	–	–	–	17.3	–	1.3	13.3	5	–	–
COCC(O)Cn1ccnc1[N+](=O)[O-] (centres undefined) [MISONIDAZOLE]	25	–	–	1.9	–	–	–	1.4	3.6	–	–	–	8.3	0.4	28	0.9	0.43	–	–	–
Cc1ncc([N+](=O)[O-])n1CCNC(=O)CCn1ccnc1[N+](=O)[O-]	> 7	7.9	0.42	2.9	12	-0.99	5.5	0.9	2.5	0.7	0.6	–	–	–	–	–	–	–	–	–
Cc1ncc([N+](=O)[O-])n1CCNC(=O)CCCn1ccnc1[N+](=O)[O-]	8	11	0.21	4.6	0.37	-1.28	7.2	1.4	1.3	0.63	0.33	–	–	–	–	–	–	–	–	–
O=C(CCCn1ccnc1[N+](=O)[O-])NCCn1ccnc1[N+](=O)[O-]	> 6	1.7	–	–	3.4	-1.55	–	–	–	1.54	0.5	–	–	–	–	–	–	–	0.77	–
O=C(CCCn1ccnc1[N+](=O)[O-])NCCn1cncc1[N+](=O)[O-]	> 30	> 4.7	0.27	>2.1	0.8	-1.55	> 4.2	–	>1.7	0.9	0.3	–	–	–	–	–	–	–	–	–
Cc1ncc([N+](=O)[O-])n1CCNC(=O)Cn1ccnc1[N+](=O)[O-]	2.4	4.3	0.54	2.1	11	-1.03	4.7	1	2.2	1.08	0.5	–	–	–	–	–	–	–	–	–
Cc1ncc([N+](=O)[O-])n1CCNC(=O)CCCCCn1ccnc1[N+](=O)[O-]	> 17	1.2	0.36	–	–	-0.22	–	–	–	0.65	0.55	–	–	–	–	–	–	–	–	1.5

Source: ChEMBL document CHEMBL1127318, “Hypoxia-selective antitumor agents. 8. Bis(nitroimidazolyl)alkanecarboxamides: a new class of hypoxia-selective cytotoxins and hypoxic cell radiosensitisers” (J Med Chem, 1994)
